Here are results for 22 compounds from ChEMBL document CHEMBL1131432, “Side chain methyl substitution in the delta-opioid receptor antagonist TIPP has an important effect on the activity profile” (J Med Chem, 1998).

One assay has as its target Mu-type opioid receptor (Rattus norvegicus, UniProt P33535). In words: Binding affinity towards Opioid receptor mu 1 on rat forebrain membranes by [3H]sufentanil displacement. The arrangement: species or system Membrane.
For assay [1], the species on record is Mus musculus. In words: (§1) Inhibition of electrically evoked contractions of MVD in MVD assay, the opioid effect was primarily mediated by delta-receptor. In kind it is functional. An outline of the steps: (§2)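 Isolated guinea pig ileum or mouse vas deferens, electrically stimulated; the read-out is inhibition of contractions. A [Leu5]enkephalin log dose–response curve was run on each preparation and test IC50 values were normalised to it. Antagonist Ke was taken from the IC50 ratio with and without a fixed antagonist concentration; in MVD the δ-antagonism was measured against DPDPE.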

For assay [2], the species on record is Cavia porcellus. In words: In vitro opioid activity tested in bioassay based on inhibition of electrically evoked contractions of the GPI. The format is functional. An outline of the steps:
as §2

Assay [3] deals with Kappa-type opioid receptor (Cavia porcellus, UniProt P41144). Put plainly: Binding affinity towards Opioid receptor kappa 1 on guinea pig cerebellum membranes by [3H]U-69593 displacement. The format is tissue-based, Membrane.
Chain of Kappa-type opioid receptor (P41144 whole entry): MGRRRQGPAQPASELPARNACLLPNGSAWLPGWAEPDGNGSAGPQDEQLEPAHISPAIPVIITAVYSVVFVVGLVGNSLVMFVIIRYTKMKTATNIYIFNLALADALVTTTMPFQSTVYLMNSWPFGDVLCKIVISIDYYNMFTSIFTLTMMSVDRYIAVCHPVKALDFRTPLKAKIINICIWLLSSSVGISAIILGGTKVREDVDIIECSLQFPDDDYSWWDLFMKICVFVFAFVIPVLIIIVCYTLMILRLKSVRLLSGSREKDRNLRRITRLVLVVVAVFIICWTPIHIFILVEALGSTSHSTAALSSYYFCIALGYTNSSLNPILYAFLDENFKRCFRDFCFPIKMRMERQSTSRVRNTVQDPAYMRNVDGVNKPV
The species named for assay [4] is Mus musculus. In words: Inhibition of electrically evoked contractions of MVD. In MVD assay, the opioid effect was primarily mediated by delta-receptor. In kind it is functional. An outline of the steps:
as §2

The species named for assay [5] is Cavia porcellus. In words: In vitro agonist activity in electrically stimulated guinea pig ileum. In kind it is functional. In short, it runs like this: as §2
The species named for assay [6] is Mus musculus. The assay is described as §1. In kind it is functional. This is another data set of the same source.
The species named for assay [7] is Mus musculus. In words: Inhibition of electrically evoked contractions of MVD. In MVD assay, the opioid effect is primarily mediated by delta-receptor. The format is functional. In short, it runs like this: (§3)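 Mouse vas deferens preparations, electrically stimulated, with inhibition of evoked contractions as the read-out. Each preparation got a [Leu5]enkephalin log dose-response curve as standard, and test IC50 values were normalized against it. Antagonism was tested against the agonist DPDPE. Ke came from the ratio of agonist IC50 with and without a fixed antagonist concentration.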

For assay [8], the species on record is Mus musculus. Put plainly: Inhibition of electrically evoked contractions of MVD. In MVD assay, the opioid effect are primarily mediated by delta-receptors. The format is functional. In short, it runs like this: as §3
The species named for assay [9] is Mus musculus. The description is as §1. In kind it is functional, organism-based. In short, it runs like this: as §2

Where only a bound is given, the exact number is not on record here.

Chain of Mu-type opioid receptor (P33535 whole entry): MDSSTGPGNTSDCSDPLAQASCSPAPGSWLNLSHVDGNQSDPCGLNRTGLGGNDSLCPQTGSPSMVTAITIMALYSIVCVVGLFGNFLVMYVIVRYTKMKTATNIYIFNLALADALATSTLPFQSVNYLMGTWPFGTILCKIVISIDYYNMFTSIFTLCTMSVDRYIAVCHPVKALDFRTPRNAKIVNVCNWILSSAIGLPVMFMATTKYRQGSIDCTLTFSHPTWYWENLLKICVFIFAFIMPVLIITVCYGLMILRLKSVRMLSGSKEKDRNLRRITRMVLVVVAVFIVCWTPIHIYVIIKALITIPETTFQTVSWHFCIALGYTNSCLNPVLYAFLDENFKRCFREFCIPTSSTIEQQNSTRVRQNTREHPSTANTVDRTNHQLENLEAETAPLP

In general, Ki refers to a measure of affinity in units of concentration, obtained from inhibition or displacement. Read a low Ki as tighter binding. Take `C[C@H](c1ccccc1)[C@@H](NC(=O)[C@H](Cc1ccccc1)NC(=O)[C@@H]1Cc2ccccc2CN1C(=O)[C@@H](N)Cc1ccc(O)cc1)C(N)=O`: the Ki on Mu-type opioid receptor was found to be 0.498 µM; in assay [3], 0.766 µM. In addition, the Ke in the assay listed under Mus musculus [1] was 20.5 nM. In the assay filed under Cavia porcellus [2], this compound yielded an IC35 of 1.71 µM.

As usually defined, the IC50 is the concentration needed to halve the response being measured. High values mean weaker potency, low ones greater potency. On to `C[C@H]1c2ccccc2CN(C(=O)C(N)Cc2ccc(O)cc2)[C@H]1C(=O)N[C@@H](Cc1ccccc1)C(=O)N[C@@H](Cc1ccccc1)C(=O)O` (single isomer, unassigned), for which the inhibition constant Ki (at Mu-type opioid receptor; in [3]) was more than 10 µM each time. For the same compound, the Ke in the assay filed under Mus musculus [4] is 1.61 nM. The compound also gave a concentration for half-maximal inhibition (IC50) in the assay filed under Cavia porcellus [5] of more than 10 µM.

As usually defined, the IC25 is the concentration needed for an effect of 25%. High values mean a need for much substance, low ones an effect from little substance. On to `C[C@H](c1ccc(O)cc1)[C@H](N)C(=O)N1Cc2ccccc2C[C@H]1C(=O)N[C@@H](Cc1ccccc1)C(=O)N[C@@H](Cc1ccccc1)C(N)=O`, for which the inhibitory constant (Ki) was 0.284 µM on Mu-type opioid receptor and more than 10 µM in assay [3]. In addition, the IC50 in the assay listed under Cavia porcellus [5] is 1.21 µM. The compound also registered an IC25 in the assay listed under Mus musculus [6] of 1.03 µM.

`C[C@@H](c1ccccc1)[C@@H](NC(=O)[C@H](Cc1ccccc1)NC(=O)[C@@H]1Cc2ccccc2CN1C(=O)[C@@H](N)Cc1ccc(O)cc1)C(N)=O`: the Ki at Mu-type opioid receptor is more than 10 µM; in [3], 2.84 µM. The Ke in the assay filed under Mus musculus [1] was 27.7 nM. The compound further came in with an IC50 in the assay filed under Cavia porcellus [5] of 4.51 µM.

In the case of `C[C@@H]1c2ccccc2CN(C(=O)[C@@H](N)Cc2ccc(O)cc2)C1C(=O)N[C@@H](Cc1ccccc1)C(=O)N[C@@H](Cc1ccccc1)C(=O)O` (single isomer, unassigned; 15), the Ki (at Mu-type opioid receptor; in assay [3]) was more than 10 µM in each case. The compound further yielded a Ke in the assay listed under Mus musculus [1] of 1560 nM. In the assay listed under Cavia porcellus [5], the IC50 is more than 10 µM.

`N[C@@H](Cc1ccc(O)cc1)C(=O)N1Cc2ccccc2C[C@H]1C(=O)N[C@@H](Cc1ccccc1)C(=O)N[C@@H](Cc1ccccc1)C(=O)O`: the Ki (on Mu-type opioid receptor; in [3]) was more than 10 µM throughout. For the same compound, the Ke in the assay listed under Mus musculus [4] worked out at 4.8 nM. The compound further came in with a half-maximal inhibitory concentration (IC50) in the assay listed under Cavia porcellus [5] of more than 10 µM.

Take `NC(=O)[C@H](Cc1ccccc1)NC(=O)[C@@H](Cc1ccccc1)NC(=O)[C@@H]1Cc2ccccc2CN1C(=O)[C@@H](N)Cc1ccc(O)cc1`: the Ki at Mu-type opioid receptor is 0.658 µM. This compound also yielded a Ke in the assay listed under Mus musculus [4] of 125 nM. Moreover, in the assay filed under Cavia porcellus [5], the IC50 was more than 10 µM.

With `NC(=O)[C@H](Cc1ccccc1)NC(=O)[C@H](Cc1ccccc1)NC(=O)[C@@H]1Cc2ccccc2CN1C(=O)[C@@H](N)Cc1ccc(O)cc1`, the figures for the Ki (at Mu-type opioid receptor; in [3]) were 0.178 µM and 0.838 µM, respectively. This compound returned a Ke in the assay listed under Mus musculus [7] of 18 nM.

As to `N[C@@H](Cc1ccc(O)cc1)C(=O)N1Cc2ccccc2C[C@H]1C(=O)NC(Cc1ccccc1)C(=O)N[C@@H](Cc1ccccc1)C(=O)O` (single isomer, unassigned), at Mu-type opioid receptor, affinity was put at a Ki of 4 µM.

`C[C@H](c1ccccc1)[C@H](NC(=O)[C@@H]1Cc2ccccc2CN1C(=O)[C@@H](N)Cc1ccc(O)cc1)C(=O)N[C@@H](Cc1ccccc1)C(N)=O`: the Ki is 0.149 µM on Mu-type opioid receptor and 4.32 µM in assay [3]. Besides, in the assay listed under Mus musculus [1], the Ke came to 7.24 nM. This compound gave an IC50 in the assay listed under Cavia porcellus [5] of 5.08 µM.

Take `C[C@@H](c1ccc(O)cc1)[C@H](N)C(=O)N1Cc2ccccc2C[C@H]1C(=O)N[C@@H](Cc1ccccc1)C(=O)N[C@@H](Cc1ccccc1)C(N)=O`: the inhibition constant Ki on Mu-type opioid receptor is 0.352 µM; in [3], more than 10 µM. This compound displayed a Ke in the assay listed under Mus musculus [8] of 102 nM. The compound also had a concentration for half-maximal inhibition (IC50) in the assay filed under Cavia porcellus [5] of more than 10 µM.

With `C[C@H](c1ccccc1)C(NC(=O)[C@@H]1Cc2ccccc2CN1C(=O)[C@@H](N)Cc1ccc(O)cc1)C(=O)N[C@@H](Cc1ccccc1)C(N)=O` (single isomer, unassigned), the Ki on Mu-type opioid receptor is more than 10 µM; in assay [3], 0.442 µM. This compound came in with a Ke in the assay listed under Mus musculus [1] of 54.4 nM. For the same compound, in the assay filed under Cavia porcellus [5], the IC50 was more than 10 µM.

Consider `C[C@H](c1ccccc1)C(NC(=O)[C@H](Cc1ccccc1)NC(=O)[C@@H]1Cc2ccccc2CN1C(=O)[C@@H](N)Cc1ccc(O)cc1)C(N)=O` (single isomer, unassigned), for which the inhibitory constant (Ki) on Mu-type opioid receptor worked out at 2.02 µM; in assay [3], 0.253 µM. Further, the Ke in the assay listed under Mus musculus [1] worked out at 5.37 nM. This compound came in with a concentration for half-maximal inhibition (IC50) in the assay filed under Cavia porcellus [5] of 2.74 µM.

Turning to `CC1c2ccccc2CN(C(=O)C(N)Cc2ccc(O)cc2)[C@@H]1C(=O)N[C@@H](Cc1ccccc1)C(=O)N[C@@H](Cc1ccccc1)C(=O)O` (single isomer, unassigned), the Ki (on Mu-type opioid receptor; in [3]) was more than 10 µM each time. The compound further gave a Ke in the assay listed under Mus musculus [4] of 2.09 nM. For the same compound, the half-inhibitory concentration (IC50) in the assay listed under Cavia porcellus [5] was more than 10 µM.

In the case of `C[C@@H](c1ccccc1)[C@H](NC(=O)[C@H](Cc1ccccc1)NC(=O)[C@@H]1Cc2ccccc2CN1C(=O)[C@@H](N)Cc1ccc(O)cc1)C(N)=O`, the inhibitory constant (Ki) is 0.047 µM on Mu-type opioid receptor and 1.28 µM in assay [3]. This compound had a Ke in the assay filed under Mus musculus [4] of 5.36 nM. The IC50 in the assay filed under Cavia porcellus [5] turned out to be 0.636 µM.

With `C[C@@H]1c2ccccc2CN(C(=O)[C@@H](N)Cc2ccc(O)cc2)C1C(=O)N[C@@H](Cc1ccccc1)C(=O)N[C@@H](Cc1ccccc1)C(=O)O` (single isomer, unassigned; 16), the Ki (on Mu-type opioid receptor; in [3]) was more than 10 µM each time. The Ke in the assay listed under Mus musculus [1] stood at 401 nM. Further, the IC50 in the assay filed under Cavia porcellus [5] is more than 10 µM.

Consider `C[C@@H](c1ccccc1)[C@H](NC(=O)[C@@H]1Cc2ccccc2CN1C(=O)[C@@H](N)Cc1ccc(O)cc1)C(=O)N[C@@H](Cc1ccccc1)C(N)=O`, for which the Ki stood at 0.973 µM at Mu-type opioid receptor and 3.4 µM in assay [3]. This compound came in with a Ke in the assay filed under Mus musculus [4] of 18.2 nM. For the same compound, the 50% inhibitory concentration (IC50) in the assay listed under Cavia porcellus [5] is 5.52 µM.

For the compound `C[C@@H](c1ccccc1)C(NC(=O)[C@@H]1Cc2ccccc2CN1C(=O)[C@@H](N)Cc1ccc(O)cc1)C(=O)N[C@@H](Cc1ccccc1)C(N)=O` (single isomer, unassigned), the Ki at Mu-type opioid receptor worked out at 0.084 µM; in assay [3] it was 1.19 µM. In addition, the half-inhibitory concentration (IC50) in the assay listed under Cavia porcellus [5] was found to be 0.127 µM.

Consider `C[C@H](c1ccc(O)cc1)[C@@H](N)C(=O)N1Cc2ccccc2C[C@H]1C(=O)N[C@@H](Cc1ccccc1)C(=O)N[C@@H](Cc1ccccc1)C(N)=O`, for which the Ki is 1.6 µM at Mu-type opioid receptor and 1.18 µM in assay [3]. This compound also yielded a Ke in the assay listed under Mus musculus [1] of 1020 nM. In addition, the 50% inhibitory concentration (IC50) in the assay filed under Cavia porcellus [5] is more than 10 µM.

For the compound `C[C@H](c1ccccc1)[C@@H](NC(=O)[C@@H]1Cc2ccccc2CN1C(=O)[C@@H](N)Cc1ccc(O)cc1)C(=O)N[C@@H](Cc1ccccc1)C(=O)O`, the Ki (on Mu-type opioid receptor; in assay [3]) was more than 10 µM in each case. The compound further had a Ke in the assay listed under Mus musculus [4] of 0.192 nM. The IC50 in the assay listed under Cavia porcellus [5] was more than 10 µM.

Take `NC(=O)[C@H](Cc1ccccc1)NC(=O)[C@H](Cc1ccccc1)NC(=O)C1Cc2ccccc2CN1C(=O)[C@@H](N)Cc1ccc(O)cc1` (single isomer, unassigned): the IC50 in the assay filed under Mus musculus [9] came out at 0.454 µM; in the assay filed under Cavia porcellus [5], 0.0371 µM. This compound also came in with an inhibitory constant (Ki) on Mu-type opioid receptor of 0.0073 µM.

On to `C[C@@H](c1ccc(O)cc1)C(N)C(=O)N1Cc2ccccc2C[C@H]1C(=O)N[C@@H](Cc1ccccc1)C(=O)N[C@@H](Cc1ccccc1)C(N)=O` (single isomer, unassigned), for which the results for the Ki (on Mu-type opioid receptor; in [3]) were more than 10 µM and 2.51 µM, respectively. In the assay filed under Mus musculus [1], this compound showed a Ke of 317 nM. The compound further had an IC50 in the assay listed under Cavia porcellus [5] of more than 10 µM.
